Data published in ChEMBL document CHEMBL3108700, “Designing anti-inflammatory drugs from parasitic worms: a synthetic small molecule analogue of the Acanthocheilonema viteae product ES-62 prevents development of collagen-induced arthritis” (J Med Chem, 2013).
Active and inactive are the calls of the source. Unless noted, no cut-off for these calls is given here.

What was measured:
[1] = molecular target: T1, Toll-like receptor 4 (Mus musculus) (UniProt Q9QUK6); assay: Inhibition of TLR4 in BALB/c mouse BMDM assessed as reduction of LPS-stimulated IL-6 production at 0.2 ug/ml preincubated for 18 hrs followed by LPS challenge measured after 24 hrs by ELISA
T1 sequence (whole entry): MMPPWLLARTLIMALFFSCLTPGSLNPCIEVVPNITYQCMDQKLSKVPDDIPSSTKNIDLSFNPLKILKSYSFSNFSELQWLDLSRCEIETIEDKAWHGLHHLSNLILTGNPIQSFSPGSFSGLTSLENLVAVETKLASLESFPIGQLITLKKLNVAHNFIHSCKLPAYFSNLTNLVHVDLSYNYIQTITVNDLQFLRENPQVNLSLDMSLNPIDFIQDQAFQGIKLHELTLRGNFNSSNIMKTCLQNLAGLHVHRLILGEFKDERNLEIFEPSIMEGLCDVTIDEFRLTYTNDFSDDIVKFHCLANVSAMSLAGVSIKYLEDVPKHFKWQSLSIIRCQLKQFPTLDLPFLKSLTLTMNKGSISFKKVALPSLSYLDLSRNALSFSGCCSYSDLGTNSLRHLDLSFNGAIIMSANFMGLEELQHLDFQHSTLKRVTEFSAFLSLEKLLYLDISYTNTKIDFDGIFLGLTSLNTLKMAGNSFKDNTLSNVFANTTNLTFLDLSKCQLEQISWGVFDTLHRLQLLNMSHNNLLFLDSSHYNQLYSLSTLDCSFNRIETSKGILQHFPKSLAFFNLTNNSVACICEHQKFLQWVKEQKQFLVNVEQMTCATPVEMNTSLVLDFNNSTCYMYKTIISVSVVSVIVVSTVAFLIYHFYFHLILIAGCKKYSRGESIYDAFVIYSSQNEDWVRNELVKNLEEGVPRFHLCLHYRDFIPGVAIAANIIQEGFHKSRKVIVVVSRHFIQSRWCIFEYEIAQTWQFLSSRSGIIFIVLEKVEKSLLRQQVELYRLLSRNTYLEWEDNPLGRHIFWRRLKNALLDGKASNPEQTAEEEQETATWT

[2] = system: Mus musculus; assay: Antiinflammatory activity in DBA/1 mouse collagen-induced arthritis model assessed as reduction in number of PMA/ionomycin-stimulated total DLN cells expressing IL-17 at 50 ug/kg, sc administered 2 days prior to collagen challenge continued till day 21 post collagen challenge by flow cytometric analysis relative to control; assay type: functional, organism-based
Outline: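 CIA mice given test agent (1 μg/dose) or PBS subcutaneously on days −2, 0 and 21. Draining lymph node cells (10^6/mL) in complete RPMI were stimulated ± 50 ng/mL PMA plus 500 ng/mL ionomycin, with 10 μg/mL brefeldin A for 5 h at 37 °C. Cells were surface-stained for CD4, CD8 and γδ, fixed and permeabilized, then stained for intracellular IFNγ and IL-17A. Gating used isotype controls. Cell numbers per individual mouse; naive n = 7, treated groups n = 13.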

[3] = molecular target: T1, Toll-like receptor 4 (Mus musculus); assay: Inhibition of TLR4 in C57BL/6 mouse BMDC assessed as reduction of LPS-induced TNF-alpha production at 5 ug/mL preincubated for 2 hrs prior to LPS challenge measured after 24 hrs by ELISA
Outline: (§1)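 C57BL/6 bone marrow DCs were generated in complete RPMI with 10 ng/mL GM-CSF. They were preincubated ± compound at 5 μg/mL for 2 h, then stimulated with LPS for 24 h. TNF-α, IL-6 and IL-23 in conditioned medium were measured by ELISA. Values are means of triplicates ± SEM pooled from 4 experiments.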

[4] = system: Mus musculus; assay: Antiinflammatory activity in DBA/1 mouse collagen-induced arthritis model assessed as reduction of disease scores at 50 ug/kg, sc administered 2 days prior to collagen challenge continued till day 21 post collagen challenge; assay type: functional, organism-based
Outline: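 Collagen-induced arthritis mice were dosed subcutaneously (1 μg/dose) or given PBS on days −2, 0 and 21. Arthritis was scored clinically and hind paw width measured. Incidence was the % of mice with severity score ≥2 (cumulative) or ≥4 (high score). Results are mean ± SEM. Scores n = 13 per group, pooled from two experiments; paw width n = 7, from a single experiment.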

[5] = molecular target: T2, Toll-like receptor 9 (Mus musculus) (UniProt Q9EQU3); assay: Inhibition of TLR9 in BALB/c mouse BMDM assessed as downregulation of CpG-stimulated IL-12p40 level at 5 ug/ml preincubated for 18 hrs followed by CpG challenge measured after 24 hrs by ELISA relative to control
T2 sequence (whole entry): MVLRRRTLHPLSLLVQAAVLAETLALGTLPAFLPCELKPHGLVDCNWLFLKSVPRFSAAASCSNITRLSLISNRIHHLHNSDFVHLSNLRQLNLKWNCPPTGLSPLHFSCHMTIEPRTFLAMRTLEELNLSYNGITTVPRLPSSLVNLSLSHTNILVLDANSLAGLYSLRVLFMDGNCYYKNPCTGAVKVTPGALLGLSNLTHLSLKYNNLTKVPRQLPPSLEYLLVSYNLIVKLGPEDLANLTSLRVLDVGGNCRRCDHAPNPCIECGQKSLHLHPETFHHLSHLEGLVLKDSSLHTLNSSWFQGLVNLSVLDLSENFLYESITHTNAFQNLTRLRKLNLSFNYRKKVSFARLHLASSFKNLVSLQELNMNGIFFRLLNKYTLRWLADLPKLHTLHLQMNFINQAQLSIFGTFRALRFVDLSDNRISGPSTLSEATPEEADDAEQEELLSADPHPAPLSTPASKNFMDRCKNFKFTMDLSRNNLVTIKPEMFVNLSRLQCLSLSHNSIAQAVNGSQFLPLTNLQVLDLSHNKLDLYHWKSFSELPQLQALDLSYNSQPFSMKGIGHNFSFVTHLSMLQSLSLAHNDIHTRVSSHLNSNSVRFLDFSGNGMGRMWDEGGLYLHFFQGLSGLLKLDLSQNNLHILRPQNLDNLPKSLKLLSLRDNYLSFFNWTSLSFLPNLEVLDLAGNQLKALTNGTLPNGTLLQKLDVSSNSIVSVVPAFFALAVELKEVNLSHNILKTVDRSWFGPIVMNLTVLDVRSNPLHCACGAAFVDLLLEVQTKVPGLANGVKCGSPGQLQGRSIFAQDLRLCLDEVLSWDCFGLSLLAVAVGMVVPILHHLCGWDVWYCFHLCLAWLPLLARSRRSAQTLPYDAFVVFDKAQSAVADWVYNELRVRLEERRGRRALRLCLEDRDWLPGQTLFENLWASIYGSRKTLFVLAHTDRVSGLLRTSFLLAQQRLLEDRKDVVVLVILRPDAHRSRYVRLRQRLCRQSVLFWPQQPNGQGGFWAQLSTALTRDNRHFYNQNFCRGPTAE
Outline: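 BALB/c male bone marrow macrophages were differentiated 7 days with L929 supernatant (≥99% CD11b+/F4/80+). Cells were plated at 2 × 10^5/well in triplicate, rested overnight, and given compounds at 5 μg/mL for 18 h. They were then stimulated with 100 ng/mL S. minnesota LPS, 10 ng/mL Pam3CSK4 (BLP) or 0.01 μM CpG for 24 h. Supernatant IL-12p40 and IL-6 were measured by ELISA (sensitivity 16 pg/mL).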

[6] = molecular target: T1, Toll-like receptor 4 (Mus musculus); assay: Inhibition of TLR4 in C57BL/6 mouse BMDC assessed as reduction of LPS-induced IL-6 production at 5 ug/mL preincubated for 2 hrs prior to LPS challenge measured after 24 hrs by ELISA; outline: as §1

inhibition [1]: inactive
inhibition [3]: Active
inhibition [5]: Active
inhibition [6]: Active
SMILES: CN(C)CCS(=O)(=O)Cc1ccc(Br)cc1
Activity [2]: Active
Activity [4]: Active
